Laboratory results reported in ChEMBL document CHEMBL1123865, “Synthesis and antitumor activity of N-terminal proline-containing peptide-(chloroethyl)nitrosoureas” (J Med Chem, 1987).
Activity calls are given as the source filed them. The rule behind the calls is not given here. Peptide text beside a SMILES is read from it. * marks the point of attachment. Carbamoyl(2-ClEt,NO) = O=NN(CCCl)C(=O)*; Boc = CC(C)(C)OC(=O)*; For = O=C*

Key:
[1] = test system: L1210; assay: Antitumor activity against L1210 Leukemia in mice at a dose of 200 mg/kg was determined.; format: functional, Mus musculus
Outline: (§1)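 L1210 leukemia in mice, 10 per group, treated with one ip injection 1 day after tumor transplantation at 0.1 mL/10 g body weight. Dose was dissolved in 0.2 mL DMSO and diluted to 10 mL with 0.9% NaCl. Controls received saline or solvent. %ILS = [(T − C)/C] × 100, using median survival days. Cures were scored on day 60 post-transplant.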

[2] = test system: L1210; assay: Antitumor activity against L1210 Leukemia in mice at a dose of 30 mg/kg was determined.; format: functional, Mus musculus; outline: as §1
[3] = test system: L1210; assay: Antitumor activity against L1210 Leukemia in mice at a dose of 100 mg/kg expressed as percent of increase in life span after day 60s was determined.; format: functional; settings: Mus musculus
Outline: (§2)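 L1210 leukemia-bearing mice, 10 per group; controls got saline or solvent. Dose was dissolved in 0.2 mL DMSO, diluted to 10 mL with 0.9% NaCl, and given as one ip injection (0.1 mL/10 g body weight) 1 day after transplantation. %ILS = [(T − C)/C] × 100 from median survival days, treated versus untreated. Cures were counted on day 60 after transplantation.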

[4] = test system: L1210; assay: Antitumor activity against L1210 Leukemia in mice at a dose of 200 mg/kg expressed as percent of increase in life span after day 60s was determined.; format: functional; settings: Mus musculus; outline: as §2
[5] = test system: L1210; assay: Antitumor activity against L1210 Leukemia in mice at a dose of 30 mg/kg expressed as percent of increase in life span after day 60s was determined.; format: functional; settings: Mus musculus; outline: as §2
[6] = Antitumor activity against L1210 Leukemia in mice expressed as 50% lethal dose was determined at 200 mg/kg; format: ADME, organism-based; parameters: dose 200 mg/kg; settings: mouse, in vivo
[7] = test system: L1210; assay: Antitumor activity against L1210 Leukemia in mice at a dose of 100 mg/kg was determined.; format: functional, Mus musculus; outline: as §1
[8] = test system: L1210; assay: Antitumor activity against L1210 Leukemia in mice at a dose of 30 mg/kg expressed as percent of increase in life span after day 60s was determined; no effect; format: functional, organism-based; parameters: dose 30 mg/kg; settings: Mus musculus; outline: as §2
[9] = test system: L1210; assay: Antitumor activity against L1210 Leukemia in mice at a dose of 100 mg/kg expressed as percent of increase in life span after day 60s was determined; no effect; format: functional, organism-based; parameters: dose 100 mg/kg; settings: Mus musculus; outline: as §2
[10] = Antitumor activity against L1210 Leukemia in mice expressed as 50% lethal dose was determined at a dose of 100 mg/kg; format: ADME, organism-based; parameters: dose 100 mg/kg; settings: mouse, in vivo
[11] = test system: L1210; assay: Antitumor activity against L1210 Leukemia in mice at a dose of 130 mg/kg was determined.; format: functional, Mus musculus
[12] = Antitumor activity against L1210 Leukemia in mice expressed as 50% lethal dose was determined at a dose of 130 mg/kg; format: ADME, organism-based; parameters: dose 130 mg/kg; settings: mouse, in vivo
[13] = test system: L1210; assay: Antitumor activity against L1210 Leukemia in mice at a dose of 50 mg/kg was determined.; format: functional, Mus musculus; outline: as §1
[14] = test system: L1210; assay: Antitumor activity against L1210 Leukemia in mice at a dose of 50 mg/kg expressed as percent of increase in life span after day 60s was determined.; format: functional; settings: Mus musculus; outline: as §2
[15] = test system: L1210; assay: Antitumor activity against L1210 Leukemia in mice at a dose of 200 mg/kg expressed as percent of increase in life span or the percent of surviving animals on day 60 was determined.; format: functional; settings: Mus musculus, L1210, 1440 h; outline: as §2

Structure (SMILES)	MED [1] [mmol/kg]	ILS at 100 mg/kg [3] [%]	LD50 [6] [mg/kg]	MED [7] [mmol/kg]	other results
CC(C)[C@H](NC(=O)[C@@H]1CCCN1C(=O)[C@H](CCCCNC=O)NC(=O)N(CCCl)N=O)C(N)=O	0.4	110	260	0.2	MED [2]: 0.059 mmol/kg; ILS at 200 mg/kg [4]: 190%; ILS at 30 mg/kg [5]: 70%
CC(C)[C@H](NC(=O)[C@@H]1CCCN1C(=O)[C@H](CCCCNC(=O)N(CCCl)N=O)NC(=O)[C@@H]1CCCN1C(=O)N(CCCl)N=O)C(N)=O ({Carbamoyl(2-ClEt,NO)}-PK(Carbamoyl(2-ClEt,NO))PV-NH2)	0.28	–	220	0.14	MED [2]: 0.042 mmol/kg; ILS at 200 mg/kg [4]: 120%; ILS at 30 mg/kg [5]: 100%
CC(C)[C@H](NC(=O)[C@@H]1CCCN1C(=O)[C@H](CCCCNOC(=O)C(C)(C)C)NC(=O)[C@@H]1CCCN1C(=O)N(CCCl)N=O)C(N)=O	–	–	–	–	ILS [8]: inactive; ILS [9]: inactive
CC(C)[C@H](NC(=O)[C@@H]1CCCN1C(=O)[C@H](CCCCNC(=O)N(CCCl)N=O)NC(=O)N(CCCl)N=O)C(N)=O	–	380	–	0.16	LD50 [10]: 250 mg/kg
NC(=O)C1CCCN1C(=O)N(CCCl)N=O (centres undefined)	–	420	–	0.403	LD50 [10]: 140 mg/kg
CC(C)[C@H](NC(=O)[C@@H]1CCCN1C(=O)[C@H](CCCCN)NC(=O)N(CCCl)N=O)C(N)=O.Cl	–	–	–	–	MED [11]: 0.25 mmol/kg; LD50 [12]: 175 mg/kg
CC(C)[C@H](NC(=O)[C@@H]1CCCN1C(=O)[C@H](CCCCNC(=O)OC(C)(C)C)NC(=O)[C@@H]1CCCN1C(=O)N(CCCl)N=O)C(N)=O ({Carbamoyl(2-ClEt,NO)}-PK(Boc)PV-NH2) [listing 1 of 2 here]	–	–	300	–	–
CC(C)[C@H](NC(=O)[C@@H]1CCCN1C(=O)N(CCCl)N=O)C(N)=O	–	–	–	0.28	LD50 [10]: 150 mg/kg
CC(C)[C@H](NC(=O)[C@@H]1CCCN1C(=O)[C@H](CCCCNC=O)NC(=O)[C@@H]1CCCN1C(=O)N(CCCl)N=O)C(N)=O ({Carbamoyl(2-ClEt,NO)}-PK(For)PV-NH2)	0.32	80	250	0.16	MED [13]: 0.083 mmol/kg; ILS at 200 mg/kg [4]: 80%; ILS at 50 mg/kg [14]: 40%
CC(C)[C@H](NC(=O)[C@@H]1CCCN1C(=O)[C@H](CCCCNC(=O)OC(C)(C)C)NC(=O)[C@@H]1CCCN1C(=O)N(CCCl)N=O)C(N)=O ({Carbamoyl(2-ClEt,NO)}-PK(Boc)PV-NH2) [listing 2 of 2 here]	0.3	–	–	0.15	MED [2]: 0.045 mmol/kg; ILS at 200 mg/kg [15]: 30%
CC(C)[C@H](NC(=O)[C@@H]1CCCN1C(=O)[C@@H](N)CCCCNC=O)C(N)=O.Cl (H-Lys(For)-Pro-Val-NH2)	–	–	–	0.24	ILS [9]: inactive
